TMEM16A inh = blocks the mouse calcium-activated chloride channel TMEM16A; Q8BHY3; HEK293 TMEM16A/YFP iodide influx fluorescence, ionomycin; normalized B-score (activity score, 25-100; higher = stronger inhibition) at 10 µM; actives 1.2% (n = 310,000);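 active means ratio plate-corrected score three or more library SD toward inhibition, starting fluorescence score within five deviations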;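 further: score derived from kinetic fluorescence span divided by baseline fluorescence per well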
HTR2A ag = activates the mouse 5-HT2A serotonin receptor | CHO-K1 mHTR2A beta-arrestin complementation, luminescence; percent of 30 µM serotonin response | activation, % at 7.6 µM | actives 0.66% (n = 360,000) | P35363;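 active means activation above a run cutoff, the mean activation of all tested compounds plus 3 SD, cut at about 14% in these data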;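 further: 0% = plate median of compound wells and 100% = 30 µM serotonin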
Target sequence (P35363 whole entry, looked up): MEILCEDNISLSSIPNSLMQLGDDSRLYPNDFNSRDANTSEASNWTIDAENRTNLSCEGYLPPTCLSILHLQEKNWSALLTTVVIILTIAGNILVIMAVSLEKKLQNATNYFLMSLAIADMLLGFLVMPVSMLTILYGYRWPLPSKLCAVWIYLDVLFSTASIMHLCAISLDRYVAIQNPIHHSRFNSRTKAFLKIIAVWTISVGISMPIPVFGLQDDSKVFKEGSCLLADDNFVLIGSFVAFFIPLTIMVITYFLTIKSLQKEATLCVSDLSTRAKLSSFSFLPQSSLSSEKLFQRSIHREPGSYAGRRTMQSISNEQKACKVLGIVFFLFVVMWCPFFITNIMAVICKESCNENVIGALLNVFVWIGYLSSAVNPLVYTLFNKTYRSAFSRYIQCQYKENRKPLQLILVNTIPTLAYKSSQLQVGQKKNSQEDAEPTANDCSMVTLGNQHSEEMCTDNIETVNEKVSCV
beta cell repl = inducers of beta-cell replication in MIN6 cells. MIN6 cells proliferation, ATPlite luminescence, 48 h; cells starved in 0.2% serum; 100% = growth in 10% serum. proliferation, % at 10 µM. actives 0.29% (n = 330,000). AID 2380;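 active means compounds whose signal lies at least 3.5 SD above the mean of all wells on their plate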;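 further: 0% = DMSO-treated cells in low-serum medium and 100% = 10% serum control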
MC4R antag cAMP = blocks human MC4R cAMP signaling; P32245; MC4R-expressing cells, MTII-stimulated cAMP, LANCE TR-FRET; inhibition, % at 6.5 µM; actives 0.48% (n = 360,000);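 active means inhibition above its plate's cutoff, the mean of tested wells on that plate plus 3 SD, cut at about 29% in these data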;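 further: 0% = Melanotan II alone and 100% = Melanotan II plus saturating MCL0020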
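material = U2OS cells stably expressing human melanocortin 4 receptor (MC4R) | also added = Melanotan II challenge | dosing = single nominal compound dose of 6.5 µM | detection = TR-FRET with Eu-cAMP and labeled anti-cAMP, 671 nm | replication = singlicate | timing = compound 30 min, challenge 1 h, detection 1 h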
MC4R ag barr = human MC4R agonism via beta-arrestin. AID 540308. activation, % at 8.9 µM. actives 0.98% (n = 360,000). U2OS MC4R beta-arrestin complementation, luminescence; percent of melanotan II response, DMSO zero. P32245;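 active means activation above a per-plate cutoff, the mean activation of sample wells on that plate plus 3 SD, cut at about 8% in these data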
ANO1 activ = activators or potentiators of mouse TMEM16A chloride channel | HEK293 TMEM16A/YFP-H148Q/I152L, iodide quench fluorescence; stronger effect = lower value | actives 0.3% (n = 340,000) | Q8BHY3 | B-score at 10 µM | AID 623877;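 active means fluorescence-ratio B-score plate-corrected deviation score at least 3 library SD below zero, with starting fluorescence score within 5 deviations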;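 further: channel opened by trigger with iodide after compound preincubation; score built on the fluorescence ratio of max minus min over baseline; more negative score means more quench and so TMEM16A activation or potentiation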
* = called active by the depositor; i = inactive; · = no result given. Most compounds without a hit are left out; they make up all but 3.4% or so of the library.

SMILES	TMEM16A inh	HTR2A ag	beta cell repl	MC4R antag cAMP	MC4R ag barr	ANO1 activ
O=C(COc1coc(CN2CCCc3ccccc32)cc1=O)Nc1ccc([N+](=O)[O-])cc1	i	0.1	-2.1	-1.5	-0.2	i
CCOC(=O)C(C)On1c(-c2cccc(Cl)c2)nc2ccc([N+](=O)[O-])cc21 (stereo unspecified)	100*	1.4	-6.4	18.1	3.1	i
Cc1ccc(-c2nc3c(Cl)cc(Cl)cc3c(=O)n2O)cc1	100*	-5.3	-4.5	0.4	-1.3	i
CC/C(=C(\c1ccccc1)c1ccc(OCCN(C)C)cc1)c1ccccc1	100*	-3.2	-7.9	11.2	2.3	i
O=C(Nc1nnc(SCc2ccccc2Cl)s1)C1COc2ccccc2O1 (stereo unspecified)	25*	-0.2	-3.7	4.7	-2.4	i
CCOC(=O)c1sc(=S)n(C)c1NC(=O)c1ccc(C(C)(C)C)cc1	25*	3.8	-3.3	6.5	3.2	i
CCCC[C@@H]1CC2=C(C(=O)OC(C)(C)O2)[C@@H](c2ccc(Cl)cc2)O1	·	-6.0	·	·	·	·
COc1cccc(CN2CCNC(=O)C2CC(=O)N(Cc2cnn(C)c2)C(C)C)c1 (stereo unspecified)	i	7.1	0.5	18.7	1.9	-7.55*
COc1ncnc2c1ncn2CCCN[C@H](C)c1cccc2ccccc12	·	-4.9	·	8.5	3.0	·
Cc1cccc(N(Cc2ccccc2)C(=O)CSC(C)C(=O)Nc2cc(C)on2)c1 (stereo unspecified)	i	-7.3	1.4	5.3	-3.0	i
CCCOc1ccc(Br)cc1CSC(=N)N	25*	-10.6	-5.8	3.9	0.0	i
CCOC(=O)Cc1nnc(NC(=O)CSc2nncn2C)s1	i	-2.2	-1.6	1.2	-1.9	i
O=c1c(/C=N\NS(=O)(=O)c2ccccc2)coc2ccc(Cl)cc12	100*	-4.1	-2.7	11.4	-1.7	i
CC(C)(C)NC(=O)NC(=O)Cn1cc(C(F)(F)F)ccc1=O	i	0.4	3.6	7.4	-1.5	i
O=[N+]([O-])c1cccnc1N1CCC(c2cc(-c3cccc(C(F)(F)F)c3)n[nH]2)CC1	100*	-3.0	-3.7	-3.7	-2.6	i
O=S(=O)(c1ccccc1)N1CCCCC1CCc1ccccc1 (stereo unspecified)	·	-0.1	·	14.0	2.6	i
O=C1NC(=O)c2cc(Br)cc3cccc1c23	i	0.3	1.4	-10.0	8.9*	i
COc1ccc(NC(=O)c2ccc(NC(=O)COC(=O)c3cnc(C)cn3)cc2)cc1	i	-2.2	-4.1	8.4	2.5	i
CNC(CC(=O)c1ccc([N+](=O)[O-])cc1)C(Cl)(Cl)Cl (stereo unspecified)	25*	1.3	·	4.1	-2.8	i
CC1(C)CC(=O)C2=C(C1)OC(N)=C(C#N)C2c1ccccc1[N+](=O)[O-] (stereo unspecified)	i	0.0	-1.8	0.5	-1.0	-4.63*
Cc1ccc(S(=O)(=O)NCC(c2ccco2)N2CCc3ccccc3C2)cc1 (stereo unspecified)	25*	4.6	-2.9	1.9	-0.4	i
COc1ccc(C2CC(c3ccc4ccccc4c3)=NN2C(=O)CNC2CCCCC2)cc1 (stereo unspecified)	i	2.8	-6.1	2.3	8.5*	i
Cc1cc2c(cc1S(=O)(=O)N1CCN(c3cccc(C(F)(F)F)c3)CC1)OCC(=O)N2	i	-4.2	-2.7	6.0	7.6	i
O=C(Cc1cn2ccsc2n1)NCCc1ccc(F)cc1	i	-1.8	-0.4	2.2	0.7	-48.8*
CCCCc1cc(=O)oc2cc(C)cc(OCC(=O)Nc3cccnc3)c12	i	2.7	4.6	1.4	8.7*	i
SMILES	TMEM16A inh	HTR2A ag	beta cell repl	MC4R antag cAMP	MC4R ag barr	ANO1 activ
c1ccc(-c2oc3ncnc(NCCCn4ccnc4)c3c2-c2ccccc2)cc1	100*	-5.0	-4.0	8.0	2.3	i
CC(=O)Nc1ccc(S(=O)(=O)N2CCN=C2SCc2ccc(F)cc2)cc1	i	-6.1	-5.0	0.2	-1.6	i
O=C(N/N=C/c1cc([N+](=O)[O-])cc(Br)c1O)C12CC3CCC(CC(C3)C1)C2	100*	-2.1	-5.7	9.9	-1.8	i
O=C(c1cccs1)N1CCN(Cc2ccncc2)CC1	i	8.3	-0.8	17.5	-1.3	i
COc1cc(/C=C2\SC(=Nc3ccc(O)cc3)NC2=O)cc(OC)c1O	i	-0.9	-2.6	-24.0	-1.8	-4.67*
Cc1c(/C=N/n2cnnc2)c2ccccc2n1CCOc1ccc(Cl)cc1	i	-6.4	-2.2	-1.9	7.3	i
CCn1c2ccccc2c2cc(NC(=O)CSc3nnnn3-c3ccccc3)ccc21	i	-2.6	-3.1	7.2	8.7*	i
Cc1cc(C)c(NC(=O)CNC(=O)COC(=O)/C=C/c2cccs2)c(C)c1	i	6.4	-0.3	0.1	-2.3	i
CN(Cc1cccs1)C(=O)CCCc1c[nH]c2ccccc12	i	-3.5	2.6	9.0	1.8	-6.3*
O=C(Nc1cccnc1)c1cc(-c2ccccc2)on1	i	-1.1	-2.6	-12.3	-1.7	i
Nc1nc(COC(=O)C2CCN(C(=O)c3ccc(Cl)cc3)CC2)nc(Nc2ccccc2)n1	·	-6.3	1.2	3.4	-3.9	i
CCn1nc(NC(=O)COC)c2cc3cccc(C)c3nc21	i	5.6	-0.9	-8.8	-0.4	i
COc1ccc(S(=O)(=O)N2CCC(C(=O)N[C@@H](C)C(=O)NCc3cccnc3)CC2)cc1	·	-4.2	·	0.1	-1.1	·
CCCCCCCCN1[C@@H](CC(=O)OC)c2cc(F)ccc2S1(=O)=O	i	0.2	-7.4	-2.2	-0.4	i
O=C(/C=C/c1cccc(Cl)c1)c1ccc([N+](=O)[O-])o1	i	-0.6	-6.9	33.6*	-3.9	i
CCC(C)NC(=O)CSc1ccc(Cl)cc1 (stereo unspecified)	i	-2.8	-1.4	-4.8	0.6	i
O=C(c1ccccc1)N1N=C(C(F)(F)F)CC1(O)c1ccccc1 (stereo unspecified)	i	0.3	1.5	-2.4	2.7	i
Cc1cccc(C)c1NC(=O)C(=O)NCCc1c[nH]c2ccccc12	i	-1.3	-3.0	9.7	-1.7	i
COc1ccc2c(c1)c(CC(=O)NCc1cc([N+](=O)[O-])ccc1O)c(C)n2C(=O)c1ccc(Cl)cc1	100*	-2.5	-6.9	10.8	-1.9	i
CC(=O)C(Cc1ccccc1)NC(=O)CN1c2cccc3cccc(c23)S1(=O)=O (stereo unspecified)	·	-2.4	2.7	2.0	-2.0	-9.82*
O=C(NCc1ccc(F)cc1)C(c1ccccc1)N(C(=O)c1csnn1)c1ccccc1 (stereo unspecified)	i	1.2	2.7	4.3	0.2	i

Source: PubChem BioAssay
